Values belong to the compound of their own block, whether it stands above or below them. Activity calls are given as the source filed them. The rule behind the calls is not given here.
Tests used:
[1] = biological target: T1, Catechol O-methyltransferase (Rattus norvegicus) (UniProt P22734); test: Ability to inhibit Catechol O-methyltransferase from rat liver at a concentration of 1 mM. Inhibition pattern was reported; Noncompetitive kinetics
T1 sequence (whole entry): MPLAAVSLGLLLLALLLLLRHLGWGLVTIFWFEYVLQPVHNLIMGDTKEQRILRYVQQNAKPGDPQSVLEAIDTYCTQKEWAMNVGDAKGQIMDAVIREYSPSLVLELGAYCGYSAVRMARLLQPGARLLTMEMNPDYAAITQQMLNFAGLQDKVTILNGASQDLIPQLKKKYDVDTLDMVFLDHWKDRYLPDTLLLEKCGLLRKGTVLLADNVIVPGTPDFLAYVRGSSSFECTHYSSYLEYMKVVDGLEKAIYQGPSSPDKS
Procedure, shortened: (§1)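 COMT purified from male Sprague–Dawley rat liver (180–200 g) through the calcium phosphate step, then reactivated before use by 40 min preincubation at 37 °C in pH 7.6 phosphate buffer with 4 mM DTT. Radiochemical assay: 3,4-dihydroxybenzoic acid variable (0.02–0.20 mM), SAM 0.2 mM plus 0.05 μCi SAM-¹⁴CH₃, Mg²⁺ 1 mM, DTT 4 mM, 100 mM phosphate pH 7.6. Inhibition pattern and Kis/Kii taken from double-reciprocal plots.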

[2] = biological target: T1, Catechol O-methyltransferase (Rattus norvegicus); test: Ability to inhibit Catechol O-methyltransferase kinetic inhibition Kii constant was reported.; procedure, shortened: as §1
[3] = biological target: T1, Catechol O-methyltransferase (Rattus norvegicus); test: Ability to inhibit Catechol O-methyltransferase kinetic inhibition Kis constant was reported.; procedure, shortened: as §1
[4] = biological target: T1, Catechol O-methyltransferase (Rattus norvegicus); test: Ability to inhibit Catechol O-methyltransferase from rat liver at a concentration of 1 mM. Inhibition pattern was reported; No inhibitory activity; procedure, shortened: as §1
[5] = biological target: T1, Catechol O-methyltransferase (Rattus norvegicus); test: Ability to inhibit Catechol O-methyltransferase from rat liver at a concentration of 1 mM. Inhibition pattern was reported; Competitive kinetics; procedure, shortened: as §1
[6] = biological target: T1, Catechol O-methyltransferase (Rattus norvegicus); test: Ability to inhibit Catechol O-methyltransferase from rat liver. kinetic inhibition Kis constant was reported; procedure, shortened: as §1
[7] = biological target: T1, Catechol O-methyltransferase (Rattus norvegicus); test: Ability to inhibit Catechol O-methyltransferase from rat liver. kinetic inhibition Kii constant was reported; procedure, shortened: as §1
[8] = biological target: T1, Catechol O-methyltransferase (Rattus norvegicus); test: Ability to inhibit Catechol O-methyltransferase. Following kinetic inhibition constants Kii was reported; procedure, shortened: as §1
[9] = biological target: T1, Catechol O-methyltransferase (Rattus norvegicus); test: Ability to inhibit Catechol O-methyltransferase. Following kinetic inhibition constants Kis was reported; procedure, shortened: as §1

SMILES: COc1c(O)cc(C=O)cc1O
inhibition pattern [1]: Noncompetitive kinetics | Kii [2]: 16.1 µM | Kis [3]: 9.98 µM

SMILES: COc1c(O)cc(C=O)cc1Br
inhibition pattern [1]: Noncompetitive kinetics | Kii [2]: 16.5 µM | Kis [3]: 31.8 µM

SMILES: COc1c(O)cc(C=O)cc1Cl
inhibition pattern [1]: Noncompetitive kinetics | Kii [2]: 10.8 µM | Kis [3]: 31.6 µM

SMILES: COc1c(O)cc(C=O)cc1[N+](=O)[O-]
inhibition [5]: Competitive kinetics | Kis [3]: 0.7 µM

SMILES: COc1c(O)cc(C=O)cc1F
inhibition [1]: Noncompetitive kinetics | Kii [2]: 48.4 µM | Kis [3]: 56.9 µM

SMILES: COc1c(O)cc(C(=O)O)cc1C#N
inhibition pattern [1]: Noncompetitive kinetics | Kis [6]: 589 µM | Kii [7]: 571 µM

SMILES: COc1ccc(C=O)cc1O
inhibition [4]: inactive

SMILES: COc1c(O)cc(C=O)cc1I
inhibition pattern [1]: Noncompetitive kinetics | Kii [2]: 56.6 µM | Kis [3]: 111 µM

SMILES: CCOC(=S)Sc1cc(C=O)cc(O)c1OC
inhibition pattern [1]: Noncompetitive kinetics | Kii [8]: 272 µM | Kis [9]: 885 µM

SMILES: COc1c(O)cc(C(=O)O)cc1[N+](=O)[O-]
inhibition pattern [1]: Noncompetitive kinetics | Kis [6]: 50.2 µM | Kii [7]: 247 µM

SMILES: COc1c(O)cc(C(=O)O)cc1N(C)C
inhibition [4]: inactive

Now from value to compound:

inhibition [4]: inactive
SMILES: COc1c(O)cc(C(=O)O)cc1I

inhibition [4]: inactive
SMILES: COc1c(N)cc(C(=O)O)cc1O

inhibition [5]: Competitive kinetics | Kis [6]: 394 µM
SMILES: COc1c(O)cc(C(=O)O)cc1Cl

inhibition pattern [1]: Noncompetitive kinetics | Kis [6]: 999 µM | Kii [7]: 521 µM
SMILES: COc1cc(C(=O)O)cc(O)c1OC

inhibition [4]: inactive
SMILES: COc1ccc(C(=O)O)cc1O

inhibition [5]: Competitive kinetics | Kis [6]: 340 µM
SMILES: COc1c(O)cc(C(=O)O)cc1Br

— ChEMBL document CHEMBL1122022, “Catechol O-methyltransferase. 10. 5-Substituted 3-hydroxy-4-methoxybenzoic acids (isovanillic acids) and 5-substituted 3-hydroxy-4-methoxybenzaldehydes (isovanillins) as potential inhibitors” (J Med Chem, 1982)
